What was measured:
Assay type in all cases: functional
[1] = system: SF-539; assay: Cytotoxicity against human SF539 cells assessed as cell growth at 10 uM; conditions: read-out: Activity
Method in brief: (§1)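 NCI-60 screen: cells grown in RPMI 1640 with 5% FBS and 2 mM L-glutamine, plated at 5000–40,000 cells/well according to doubling time, and preincubated 24 h at 37 °C, 5% CO2. The single 10 µM dose (DMSO stock) was added, then incubated 48 h. Cells were TCA-fixed and stained with 0.4% SRB, read at 515 nm, and growth % calculated against time-zero and control plates.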

[2] = system: SNB-19; assay: Cytotoxicity against human SNB19 cells assessed as cell growth at 10 uM; conditions: read-out: Activity; method in brief: as §1
[3] = system: SNB-75; assay: Cytotoxicity against human SNB75 cells assessed as cell growth at 10 uM; conditions: read-out: Activity; method in brief: as §1
[4] = system: U-251; assay: Cytotoxicity against human U251 cells assessed as cell growth at 10 uM; conditions: read-out: Activity; method in brief: as §1
[5] = system: LOX IMVI; assay: Cytotoxicity against human LOXIMVI cells assessed as cell growth at 10 uM; conditions: read-out: Activity; method in brief: as §1
[6] = system: Malme-3M; assay: Cytotoxicity against human MALME-3M cells assessed as cell growth at 10 uM; conditions: read-out: Activity; method in brief: as §1
[7] = system: M14; assay: Cytotoxicity against human M14 cells assessed as cell growth at 10 uM; conditions: read-out: Activity; method in brief: as §1
[8] = system: MDA-MB-435; assay: Cytotoxicity against human MDA-MB-435 cells assessed as cell growth at 10 uM; conditions: read-out: Activity; method in brief: as §1
[9] = system: SK-MEL-2; assay: Cytotoxicity against human SK-MEL-2 cells assessed as cell growth at 10 uM; conditions: read-out: Activity; method in brief: as §1
[10] = system: SK-MEL-28; assay: Cytotoxicity against human SK-MEL-28 cells assessed as cell growth at 10 uM; conditions: read-out: Activity; method in brief: as §1
[11] = system: SK-MEL-5; assay: Cytotoxicity against human SK-MEL-5 cells assessed as cell growth at 10 uM; conditions: read-out: Activity; method in brief: as §1
[12] = system: UACC-257; assay: Cytotoxicity against human UACC257 cells assessed as cell growth at 10 uM; conditions: read-out: Activity; method in brief: as §1
[13] = system: UACC-62; assay: Cytotoxicity against human UACC62 cells assessed as cell growth at 10 uM; conditions: read-out: Activity; method in brief: as §1
[14] = system: IGROV-1; assay: Cytotoxicity against human IGROV1 cells assessed as cell growth at 10 uM; conditions: read-out: Activity
Method in brief: (§2)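 Single-dose NCI-60 screen at 10 µM. Cells were grown in RPMI 1640 with 5% FBS and 2 mM L-glutamine, then treated for 48 h at 37 °C. Protein was measured by SRB staining with absorbance at 515 nm. Percentage growth was recorded, and inhibition percentage was calculated as 100 minus growth percentage.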

[15] = system: OVCAR-3; assay: Cytotoxicity against human OVCAR-3 cells assessed as cell growth at 10 uM; conditions: read-out: Activity; method in brief: as §1
[16] = system: OVCAR-4; assay: Cytotoxicity against human OVCAR4 cells assessed as cell growth at 10 uM; conditions: read-out: Activity; method in brief: as §1
[17] = system: OVCAR-5; assay: Cytotoxicity against human OVCAR5 cells assessed as cell growth at 10 uM; conditions: read-out: Activity; method in brief: as §1
[18] = system: OVCAR-8; assay: Cytotoxicity against human OVCAR8 cells assessed as cell growth at 10 uM; conditions: read-out: Activity; method in brief: as §1
[19] = system: NCI/ADR-RES; assay: Cytotoxicity against human NCI/ADR-RES cells assessed as cell growth at 10 uM; conditions: read-out: Activity; method in brief: as §1
[20] = system: SK-OV-3; assay: Cytotoxicity against human SKOV3 cells assessed as cell growth at 10 uM; conditions: read-out: Activity; method in brief: as §1
[21] = system: 786-0; assay: Cytotoxicity against human 786-0 cells assessed as cell growth at 10 uM; conditions: read-out: Activity; method in brief: as §2
[22] = system: A498; assay: Cytotoxicity against human A498 cells assessed as cell growth at 10 uM; conditions: read-out: Activity; method in brief: as §2
[23] = system: ACHN; assay: Cytotoxicity against human ACHN cells assessed as cell growth at 10 uM; conditions: read-out: Activity; method in brief: as §2
[24] = system: CAKI-1; assay: Cytotoxicity against human Caki1 cells assessed as cell growth at 10 uM; conditions: read-out: Activity; method in brief: as §2
[25] = system: RXF 393; assay: Cytotoxicity against human RXF393 cells assessed as cell growth at 10 uM; conditions: read-out: Activity; method in brief: as §1
[26] = system: SN12C; assay: Cytotoxicity against human SN12C cells assessed as cell growth at 10 uM; conditions: read-out: Activity; method in brief: as §1
[27] = system: TK-10; assay: Cytotoxicity against human TK10 cells assessed as cell growth at 10 uM; conditions: read-out: Activity; method in brief: as §1
[28] = system: UO-31; assay: Cytotoxicity against human UO31 cells assessed as cell growth at 10 uM; conditions: read-out: Activity; method in brief: as §1
[29] = system: PC-3; assay: Cytotoxicity against human PC3 cells assessed as cell growth at 10 uM; conditions: read-out: Activity; method in brief: as §1
[30] = system: DU-145; assay: Cytotoxicity against human DU145 cells assessed as cell growth at 10 uM; conditions: read-out: Activity; method in brief: as §2
[31] = system: MCF7; assay: Cytotoxicity against human MCF7 cells assessed as cell growth at 10 uM; conditions: read-out: Activity; method in brief: as §1
[32] = system: MDA-MB-231; assay: Cytotoxicity against human MDA-MB-231 cells assessed as cell growth at 10 uM; conditions: read-out: Activity; method in brief: as §1
[33] = Cytotoxicity against human Hs 578T cells assessed as cell growth at 10 uM; conditions: read-out: Activity; method in brief: as §2
[34] = system: BT-549; assay: Cytotoxicity against human BT549 cells assessed as cell growth at 10 uM; conditions: read-out: Activity; method in brief: as §2
[35] = system: T47D; assay: Cytotoxicity against human T47D cells assessed as cell growth at 10 uM; conditions: read-out: Activity; method in brief: as §1
[36] = system: MDA-MB-468; assay: Cytotoxicity against human MDA-MB-468 cells assessed as cell growth at 10 uM; conditions: read-out: Activity; method in brief: as §1
[37] = Growth inhibition of human NCI60 cells at 10 uM after 48 hrs by sulforhodamine B assay relative to control; conditions: NCI60, 48 h, read-out: GI
Method in brief: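 Single-dose NCI screen at 10 µM across the 60-line panel, 48 h exposure at 37 °C after a 24 h preincubation. Adherent cells were fixed with cold TCA and stained with 0.4% SRB, and absorbance was read at 515 nm. Inhibition % was taken as 100 minus growth %, and the mean across all lines was reported.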

[38] = system: CCRF-CEM; assay: Cytotoxicity against human CCRF-CEM cells assessed as cell growth at 10 uM; conditions: read-out: Activity; method in brief: as §2
[39] = system: HL-60(TB); assay: Cytotoxicity against human HL-60(TB) cells assessed as cell growth at 10 uM; conditions: read-out: Activity
Method in brief: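 NCI 60-cell panel screen at a single concentration of 10 µM. Cells are grown in RPMI 1640 with 5% FBS and 2 mM L-glutamine and read by SRB protein staining at 515 nm. Percent growth is measured relative to time-zero and untreated controls; inhibition % is 100 minus growth %.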

[40] = system: K562; assay: Cytotoxicity against human K562 cells assessed as cell growth at 10 uM; conditions: read-out: Activity; method in brief: as §2
[41] = system: MOLT-4; assay: Cytotoxicity against human MOLT4 cells assessed as cell growth at 10 uM; conditions: read-out: Activity; method in brief: as §1
[42] = Cytotoxicity against human […] cells assessed as cell growth at 10 uM; conditions: read-out: Activity; method in brief: as §1
[43] = system: SR; assay: Cytotoxicity against human SR cells assessed as cell growth at 10 uM; conditions: read-out: Activity; method in brief: as §1
[44] = system: A549; assay: Cytotoxicity against human A549 cells assessed as cell growth at 10 uM; conditions: read-out: Activity; method in brief: as §2
[45] = system: EKVX; assay: Cytotoxicity against human EKVX cells assessed as cell growth at 10 uM; conditions: read-out: Activity; method in brief: as §2
[46] = system: HOP-62; assay: Cytotoxicity against human HOP62 cells assessed as cell growth at 10 uM; conditions: read-out: Activity; method in brief: as §2
[47] = system: HOP-92; assay: Cytotoxicity against human HOP92 cells assessed as cell growth at 10 uM; conditions: read-out: Activity; method in brief: as §2
[48] = system: NCI-H226; assay: Cytotoxicity against human NCI-H226 cells assessed as cell growth at 10 uM; conditions: read-out: Activity; method in brief: as §1
[49] = system: NCI-H23; assay: Cytotoxicity against human NCI-H23 cells assessed as cell growth at 10 uM; conditions: read-out: Activity; method in brief: as §1
[50] = system: NCI-H322M; assay: Cytotoxicity against human NCI-H322M cells assessed as cell growth at 10 uM; conditions: read-out: Activity; method in brief: as §1
[51] = system: NCI-H460; assay: Cytotoxicity against human NCI-H460 cells assessed as cell growth at 10 uM; conditions: read-out: Activity; method in brief: as §1
[52] = system: NCI-H522; assay: Cytotoxicity against human NCI-H522 cells assessed as cell growth at 10 uM; conditions: read-out: Activity; method in brief: as §1
[53] = system: COLO 205; assay: Cytotoxicity against human COLO205 cells assessed as cell growth at 10 uM; conditions: read-out: Activity; method in brief: as §2
[54] = system: HCC 2998; assay: Cytotoxicity against human HCC2998 cells assessed as cell growth at 10 uM; conditions: read-out: Activity; method in brief: as §2
[55] = system: HCT-116; assay: Cytotoxicity against human HCT116 cells assessed as cell growth at 10 uM; conditions: read-out: Activity; method in brief: as §2
[56] = system: HCT-15; assay: Cytotoxicity against human HCT15 cells assessed as cell growth at 10 uM; conditions: read-out: Activity; method in brief: as §2
[57] = system: HT-29; assay: Cytotoxicity against human HT-29 cells assessed as cell growth at 10 uM; conditions: read-out: Activity; method in brief: as §2
[58] = system: KM12; assay: Cytotoxicity against human KM12 cells assessed as cell growth at 10 uM; conditions: read-out: Activity; method in brief: as §1
[59] = system: SW-620; assay: Cytotoxicity against human SW620 cells assessed as cell growth at 10 uM; conditions: read-out: Activity; method in brief: as §1
[60] = system: SF-268; assay: Cytotoxicity against human SF268 cells assessed as cell growth at 10 uM; conditions: read-out: Activity; method in brief: as §1
[61] = system: SF-295; assay: Cytotoxicity against human SF295 cells assessed as cell growth at 10 uM; conditions: read-out: Activity; method in brief: as §1

Which results are given for `Cc1cc(O)cc(-c2nn(CC#N)cc2-c2ccnc(-c3ccc(C#N)cc3)c2)c1`?
growth at 10 µM [1]: 76%; growth at 10 µM [2]: 85.2%; growth at 10 µM [3]: 46.3%; growth at 10 µM [4]: 91.5%; growth at 10 µM [5]: 81.9%; growth at 10 µM [6]: 125%; growth at 10 µM [7]: 90.3%; growth at 10 µM [8]: 88.3%; growth at 10 µM [9]: 78.5%; growth at 10 µM [10]: 88.3%; growth at 10 µM [11]: 58.4%; growth at 10 µM [12]: 94.2%; growth at 10 µM [13]: 62.3%; growth at 10 µM [14]: 77.3%; growth at 10 µM [15]: 110%; growth at 10 µM [16]: 79.5%; growth at 10 µM [17]: 107%; growth at 10 µM [18]: 72.9%; growth at 10 µM [19]: 77.7%; growth at 10 µM [20]: 88.5%; growth at 10 µM [21]: 77.9%; growth at 10 µM [22]: 103%; growth at 10 µM [23]: 65.2%; growth at 10 µM [24]: 84.3%; growth at 10 µM [25]: 59.4%; growth at 10 µM [26]: 73.5%; growth at 10 µM [27]: 78.4%; growth at 10 µM [28]: 60.1%; growth at 10 µM [29]: 95.5%; growth at 10 µM [30]: 96.3%; growth at 10 µM [31]: 34.4%; growth at 10 µM [32]: 67%; growth at 10 µM [33]: 103%; growth at 10 µM [34]: 84.8%; growth at 10 µM [35]: 29.2%; growth at 10 µM [36]: 33.7%; inhibition of growth at 10 µM [37]: 20.8%; growth at 10 µM [38]: 81.2%; growth at 10 µM [39]: 56.2%; growth at 10 µM [40]: 70%; growth at 10 µM [41]: 54.6%; growth at 10 µM [42]: 70.2%; growth at 10 µM [43]: 88.5%; growth at 10 µM [44]: 83.2%; growth at 10 µM [45]: 79.1%; growth at 10 µM [46]: 85.4%; growth at 10 µM [47]: 72.3%; growth at 10 µM [48]: 79.8%; growth at 10 µM [49]: 72.7%; growth at 10 µM [50]: 97.4%; growth at 10 µM [51]: 104%; growth at 10 µM [52]: 60.7%; growth at 10 µM [53]: 66.1%; growth at 10 µM [54]: 92%; growth at 10 µM [55]: 65.7%; growth at 10 µM [56]: 70.4%; growth at 10 µM [57]: 66.3%; growth at 10 µM [58]: 95.6%; growth at 10 µM [59]: 119%; growth at 10 µM [60]: 102%; growth at 10 µM [61]: 91.3%

Reference: ChEMBL document CHEMBL1165950, “Design and synthesis of new potent anticancer pyrazoles with high FLT3 kinase inhibitory selectivity” (Bioorg Med Chem, 2010)
